Measured values reported in ChEMBL document CHEMBL3098056, “Small molecule inhibitors of anthrax lethal factor toxin” (Bioorg Med Chem, 2014).

Legend:
[1] = target: Botulinum neurotoxin type A (Clostridium botulinum, UniProt P0DPI0); assay: Inhibition of Clostridium bolulinum BoNT/A assessed as cleavage of MOCAc-Lys-Lys-Val-Tyr-Pro-Tyr-Pro-Met-Glu-Lys(Dnp)-NH2 after 40 mins by FRET assay
How it was run: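 BoNT/A light chain (2 nM) in a 96-well FRET format. Reactions were stopped with acetic acid to 0.5% and cleaved-substrate fluorescence read at 485 nm with excitation at 398 nm. The same format served for IC50 and mechanism kinetics.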

[2] = target: T1, Lethal factor (Bacillus anthracis, UniProt P15917); assay: Inhibition of Bacillus anthracis lethal factor assessed as MCA-KKVYPYPME[dnp]K amide cleavage after 30 mins by fluorescence plate reader analysis
T1 sequence (P15917 whole entry): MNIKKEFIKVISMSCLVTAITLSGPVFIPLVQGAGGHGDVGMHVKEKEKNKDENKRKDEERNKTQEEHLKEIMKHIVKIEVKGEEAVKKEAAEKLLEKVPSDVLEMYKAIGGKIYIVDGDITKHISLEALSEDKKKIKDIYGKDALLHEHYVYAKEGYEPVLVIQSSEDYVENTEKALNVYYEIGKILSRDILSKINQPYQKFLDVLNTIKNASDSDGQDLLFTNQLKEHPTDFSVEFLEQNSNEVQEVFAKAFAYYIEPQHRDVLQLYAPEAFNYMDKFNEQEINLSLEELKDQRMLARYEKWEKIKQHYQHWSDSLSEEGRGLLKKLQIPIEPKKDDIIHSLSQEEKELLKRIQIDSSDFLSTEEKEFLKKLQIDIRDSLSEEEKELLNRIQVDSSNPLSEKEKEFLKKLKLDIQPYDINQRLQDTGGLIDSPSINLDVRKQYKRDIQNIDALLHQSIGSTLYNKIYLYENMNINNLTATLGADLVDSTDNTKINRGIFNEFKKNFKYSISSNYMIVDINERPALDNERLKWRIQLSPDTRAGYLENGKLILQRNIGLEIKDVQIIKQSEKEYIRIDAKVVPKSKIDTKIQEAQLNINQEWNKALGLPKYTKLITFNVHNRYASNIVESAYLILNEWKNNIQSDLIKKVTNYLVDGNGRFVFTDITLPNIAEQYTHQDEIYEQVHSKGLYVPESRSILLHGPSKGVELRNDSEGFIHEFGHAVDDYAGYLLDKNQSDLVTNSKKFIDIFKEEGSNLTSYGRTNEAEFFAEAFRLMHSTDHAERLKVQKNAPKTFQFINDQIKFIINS

[3] = target: T2, Interstitial collagenase (Homo sapiens, UniProt P03956); assay: Inhibition of human MMP-1 after 60 mins by FRET assay
T2 sequence (P03956 whole entry): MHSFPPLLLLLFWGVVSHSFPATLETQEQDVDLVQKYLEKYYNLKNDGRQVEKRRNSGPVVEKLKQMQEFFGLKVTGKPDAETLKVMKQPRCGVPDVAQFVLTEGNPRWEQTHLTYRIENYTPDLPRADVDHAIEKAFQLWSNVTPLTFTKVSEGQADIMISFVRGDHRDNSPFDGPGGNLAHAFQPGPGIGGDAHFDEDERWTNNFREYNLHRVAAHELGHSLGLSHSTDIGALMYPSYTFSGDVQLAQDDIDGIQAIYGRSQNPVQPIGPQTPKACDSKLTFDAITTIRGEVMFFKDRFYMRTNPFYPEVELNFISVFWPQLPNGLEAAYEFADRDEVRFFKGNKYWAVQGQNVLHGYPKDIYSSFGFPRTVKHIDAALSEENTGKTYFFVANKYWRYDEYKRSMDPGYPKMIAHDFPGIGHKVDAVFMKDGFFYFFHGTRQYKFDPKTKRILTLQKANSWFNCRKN
How it was run: (§1)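 MMP-1 (38 nM) or MMP-9 (13 nM) with 50 fluorogenic substrate in 50 mM MOPS pH 6.0 and 0.05% NP-40, 37 °C for 60 min (linear range 90 min). Stopped with acetic acid (0.5% final); emission at 440 nm, excitation at 340 nm.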

[4] = target: Matrix metalloproteinase-9 (Homo sapiens, UniProt P14780); assay: Inhibition of human MMP-9 after 60 mins by FRET assay; how it was run: as §1
Sequence of Matrix metalloproteinase-9 (P14780 whole entry): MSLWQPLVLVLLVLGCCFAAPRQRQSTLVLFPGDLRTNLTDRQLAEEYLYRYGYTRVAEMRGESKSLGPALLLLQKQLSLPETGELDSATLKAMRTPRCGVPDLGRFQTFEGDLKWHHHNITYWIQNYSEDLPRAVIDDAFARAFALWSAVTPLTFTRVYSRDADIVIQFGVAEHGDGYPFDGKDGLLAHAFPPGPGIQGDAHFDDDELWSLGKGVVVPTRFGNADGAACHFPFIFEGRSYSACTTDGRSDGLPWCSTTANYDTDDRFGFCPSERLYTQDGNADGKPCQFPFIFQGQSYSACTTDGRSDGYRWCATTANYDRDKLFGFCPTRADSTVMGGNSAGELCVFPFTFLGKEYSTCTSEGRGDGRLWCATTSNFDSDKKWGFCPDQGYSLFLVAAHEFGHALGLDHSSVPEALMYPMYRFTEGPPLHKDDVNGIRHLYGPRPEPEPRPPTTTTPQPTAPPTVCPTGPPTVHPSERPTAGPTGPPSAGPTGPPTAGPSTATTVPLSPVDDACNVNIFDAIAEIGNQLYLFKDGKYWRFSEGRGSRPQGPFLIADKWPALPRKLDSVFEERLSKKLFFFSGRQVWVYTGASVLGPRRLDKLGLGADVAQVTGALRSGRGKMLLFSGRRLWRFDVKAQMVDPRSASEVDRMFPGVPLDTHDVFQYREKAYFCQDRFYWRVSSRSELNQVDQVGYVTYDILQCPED

[5] = target: T1, Lethal factor; assay: Inhibition of Bacillus anthracis lethal factor
How it was run: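 FRET-based assay: LF cleaves a SNAP-derived fluorogenic peptide, and cleavage is read as a change in fluorescence.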

Sequence of Botulinum neurotoxin type A (P0DPI0 2-448 limits assumed): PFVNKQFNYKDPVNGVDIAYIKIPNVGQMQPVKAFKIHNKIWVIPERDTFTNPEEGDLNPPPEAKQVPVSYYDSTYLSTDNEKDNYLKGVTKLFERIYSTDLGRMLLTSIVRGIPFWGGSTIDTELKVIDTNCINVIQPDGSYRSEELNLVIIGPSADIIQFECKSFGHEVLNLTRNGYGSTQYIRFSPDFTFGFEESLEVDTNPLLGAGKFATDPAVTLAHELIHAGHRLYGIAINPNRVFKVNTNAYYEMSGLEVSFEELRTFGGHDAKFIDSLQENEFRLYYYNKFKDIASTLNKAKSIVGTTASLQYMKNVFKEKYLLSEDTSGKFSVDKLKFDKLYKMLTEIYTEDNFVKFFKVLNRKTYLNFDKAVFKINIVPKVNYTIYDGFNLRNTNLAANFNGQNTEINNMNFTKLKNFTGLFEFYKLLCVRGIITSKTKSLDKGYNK

Row | Structure (SMILES) | IC50 [1] [µM] | IC50 [2] [µM] | IC50 [3] [µM] | IC50 [4] [µM] | IC50 [5] [µM] | Ki [5] [µM]
1 | Cc1cc(N)c2cc(NC(=O)Cc3ccc4c(c3)OCO4)ccc2n1 | > 100 | > 100 |  |  |  | 
2 | Cc1cc(N)c2cc(NC(=O)c3cccc(-c4cccc5cccnc45)c3)ccc2n1 | 79 | 36 | > 100 | > 100 |  | 
3 | Cc1cc(N)c2cc(NC(=O)c3cccc(C(=O)c4ccccc4)c3)ccc2n1 | > 100 | 73 |  |  |  | 
4 | Cc1cc(N)c2cc(NC(=O)CCc3ccccc3OC(=O)c3ccccc3)ccc2n1 | > 100 | > 100 |  |  |  | 
5 | CCCOc1ccccc1CCC(=O)Nc1ccc2nc(C)cc(N)c2c1 | > 100 | > 100 |  |  |  | 
6 | Cc1cc(N)c2cc(NC(=O)NCc3ccccc3Cl)ccc2n1 | > 100 | 61 |  |  |  | 
7 | Cc1cc(N)c2cc(NC(=O)Nc3ccc4c(c3)OCO4)ccc2n1 | 41 | > 100 |  |  |  | 
8 | COc1ccncc1CCC(=O)Nc1ccc2nc(C)cc(N)c2c1 | > 100 | > 50 |  |  |  | 
9 | COc1cccc(CCC(=O)Nc2ccc3nc(C)cc(N)c3c2)c1OC | > 100 | > 100 |  |  |  | 
10 | COc1ccc(OC)c(CCC(=O)Nc2ccc3nc(C)cc(N)c3c2)c1 | > 100 | > 100 |  |  |  | 
11 | CCOC(=O)c1ccc(NC(=O)Nc2ccc3nc(C)cc(N)c3c2)cc1 | 51 | 87 |  |  |  | 
12 | Cc1cc(N)c2cc(NC(=O)Cc3ccccc3)ccc2n1 | > 100 | > 100 |  |  |  | 
13 | Cc1cc(N)c2cc(NC(=O)Nc3ccc(F)cc3)ccc2n1 | 32 | 95 |  |  |  | 
14 | Cc1cc(N)c2cc(NC(=O)Nc3ccc(-c4ccccc4)cc3)ccc2n1 | 79 | 79 |  |  |  | 
15 | Cc1cc(N)c2cc(NC(=O)Nc3ccc(C(=O)c4ccccc4)cc3)ccc2n1 | 67 | 26 | > 100 | > 100 |  | 
16 | Cc1cc(N)c2cc(NC(=O)CCc3ccccc3C(F)(F)F)ccc2n1 | > 100 | 38 | > 100 | > 100 |  | 
17 | Cc1cc(N)c2cc(NC(=O)COc3ccc(OCc4ccccc4)cc3)ccc2n1 | > 100 | 33 | > 100 | > 100 |  | 
18 | Cc1cc(N)c2cc(NC(=O)c3cccc(-c4cncc5ccccc45)c3)ccc2n1 | > 100 | 21 | 50 | 48 |  | 
19 | Cc1cc(N)c2cc(NC(=O)c3cccc(-c4cnc5ccccc5c4)c3)ccc2n1 | 45 | 5.7 | > 100 | 16 |  | 
20 | Cc1cc(N)c2cc(NC(=O)c3ccc(-c4cccc5ncccc45)cc3)ccc2n1 | 34 | 10 |  |  |  | 

Row | Structure (SMILES) | IC50 [1] [µM] | IC50 [2] [µM] | IC50 [3] [µM] | IC50 [4] [µM] | IC50 [5] [µM] | Ki [5] [µM]
21 | COc1ccccc1CNC(=O)Nc1ccc2nc(C)cc(N)c2c1 | > 100 | > 100 |  |  |  | 
22 | Cc1cc(N)c2cc(NC(=O)c3cccc(-c4ccc(N(C)C)cc4)c3)ccc2n1 | 69 |  |  | > 100 |  | 
23 | Cc1cc(N)c2cc(NC(=O)c3cccc(-c4ccc5ncccc5c4)c3)ccc2n1 | 26 | 4.6 | > 100 | > 100 |  | 
24 | Cc1cc(N)c2cc(NC(=O)c3cc4ccccc4o3)ccc2n1 | > 100 | 90 |  |  |  | 
25 | Cc1cc(N)c2cc(NC(=O)c3cccc(-c4cccc5ncccc45)c3)ccc2n1 | 68 | 33 | 65 | 50 |  | 
26 | COc1ccc(Br)cc1CCC(=O)Nc1ccc2nc(C)cc(N)c2c1 | > 100 | > 100 |  |  |  | 
27 | COc1ncccc1CCC(=O)Nc1ccc2nc(C)cc(N)c2c1 | > 100 | 41 | > 100 | > 100 |  | 
28 | COc1ccsc1CCC(=O)Nc1ccc2nc(C)cc(N)c2c1 | > 100 | > 100 |  |  |  | 
29 | COc1ccc(Cl)cc1CCC(=O)Nc1ccc2nc(C)cc(N)c2c1 | > 100 | > 100 |  |  |  | 
30 | COc1ccccc1/C=C/C(=O)Nc1ccc2nc(C)cc(N)c2c1 | > 100 | 46 | > 100 | > 100 |  | 
31 | COc1cc(Br)ccc1CCC(=O)Nc1ccc2nc(C)cc(N)c2c1 | > 100 | 58 |  |  |  | 
32 | COc1ccccc1CC(=O)Nc1ccc2nc(C)cc(N)c2c1 | > 100 | > 100 |  |  |  | 
33 | CNC(=O)[C@@H](CCc1ccccc1)NC(=O)[C@@H](CC(=O)NO)CC(C)C |  |  |  |  | 7 | 
34 | Cc1cc(N)c2cc(NC(=O)Nc3ccc4nc(C)cc(N)c4c3)ccc2n1 [AMINOQUINURIDE] | 7.2 | 3.2 | 31 | 100 |  | 
35 | Cc1cc(=S)c(O)c(C(=S)NCc2ccc(-c3ccccc3)cc2)o1 |  |  |  |  | 14 | 
36 | Cc1cc(N)c2cc(NC(=O)c3ccc(-c4cccnc4)cc3)ccc2n1 | 23 | 43 |  | > 100 |  | 
37 | COc1cc(Cl)ccc1CCC(=O)Nc1ccc2nc(C)cc(N)c2c1 | > 100 | 78 |  |  |  | 
38 | COc1ccc(/C=C/C(=O)Nc2ccc3nc(C)cc(N)c3c2)cc1 | > 100 | 55 |  |  |  | 
39 | Cc1cc(N)c2cc(NC(=O)CCc3ccccc3)ccc2n1 | > 100 | > 100 |  |  |  | 
40 | Cc1cc(N)c2cc(NC(=O)c3ccc(-c4cncc5ccccc45)cc3)ccc2n1 | 65 | 13 | > 100 | 9.4 |  | 

Row | Structure (SMILES) | IC50 [1] [µM] | IC50 [2] [µM] | IC50 [3] [µM] | IC50 [4] [µM] | IC50 [5] [µM] | Ki [5] [µM]
41 | Cc1cc(N)c2cc(NC(=O)CCc3ccccc3C)ccc2n1 | > 100 | > 100 |  |  |  | 
42 | CCOc1ccccc1CCC(=O)Nc1ccc2nc(C)cc(N)c2c1 | > 100 | > 100 |  |  |  | 
43 | Cc1cc(N)c2cc(NC(=O)CCc3ccc(F)cc3)ccc2n1 | > 100 | > 100 |  |  |  | 
44 | O=C(N/N=C/c1cc([N+](=O)[O-])ccc1O)c1ccc(O)c(O)c1 |  |  |  |  |  | 1.1
45 | Cc1cc(N)c2cc(NC(=O)c3ccc(-c4cnc5ccccc5c4)cc3)ccc2n1 | > 100 | 3 | 78 | 11 |  | 
46 | Cc1cc(N)c2cc(NC(=O)c3ccc(Oc4ccccc4)cc3)ccc2n1 | > 100 | 70 | > 100 | > 100 |  | 
47 | Cc1cc(N)c2cc(NC(=O)c3ccc(-c4cccc5cccnc45)cc3)ccc2n1 | 65 | 11 | > 100 | 17 |  | 
48 | Cc1cc(N)c2cc(NC(=O)c3ccco3)ccc2n1 | 47 | > 100 |  |  |  | 
49 | Cc1cc(N)c2cc(NC(=O)Nc3ccc(C(C)C)cc3)ccc2n1 | 62 | 83 |  |  |  | 
50 | COc1ccc(NC(=O)Nc2ccc3nc(C)cc(N)c3c2)cc1 | 41 | > 100 |  |  |  | 
51 | Cc1cc(N)c2cc(NC(=O)c3cccc(N(C)C)c3)ccc2n1 | > 100 | > 100 |  |  |  | 
52 | Cc1cc(N)c2cc(NC(=O)c3ccc(N4CCOCC4)cc3)ccc2n1 | 27 | > 100 |  |  |  | 
53 | Cc1cc(N)c2cc(NC(=O)CCc3ccccc3Cl)ccc2n1 | > 100 | > 100 |  |  |  | 
54 | Cc1cc(N)c2cc(NC(=O)c3cccnc3)ccc2n1 | > 100 | > 100 |  |  |  | 
55 | Cc1cc(N)c2cc(NC(=O)c3ccc(-c4ccccc4)cc3)ccc2n1 | > 100 | 48 |  | > 100 |  | 
56 | COc1cccc(CCC(=O)Nc2ccc3nc(C)cc(N)c3c2)c1 | > 100 | > 100 |  |  |  | 
57 | COc1ccc2[nH]c(C(=O)Nc3ccc4nc(C)cc(N)c4c3)cc2c1 | 35 | 44 |  | > 100 |  | 
58 | Cc1cc(N)c2cc(NC(=O)Cc3ccccc3Cl)ccc2n1 | > 100 | > 100 |  |  |  | 
59 | COc1ccc(CCC(=O)Nc2ccc3nc(C)cc(N)c3c2)cc1 | > 100 | > 100 |  |  |  | 
